According to ChEMBL document CHEMBL1138764, “Resistance-modifying agents. 11.(1) Pyrimido[5,4-d]pyrimidine modulators of antitumor drug activity. Synthesis and structure-activity relationships for nucleoside transport inhibition and binding to alpha1-acid glycoprotein” (J Med Chem, 2004):

Key:
L1210 [1] = experiment: Inhibition of [3H]thymidine uptake in L1210 cells at 1 uM; assay type: functional; conditions: Mus musculus
How it was run: (§1)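 ³H-thymidine uptake into L1210 leukaemia cells measured by a modified rapid-mixing technique with inhibitor-stop. Values are mean ± SD of three or more separate determinations. IC50 is interpolated from concentration–inhibition curves.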

L1210 [2] = experiment: Tested for the reduction in inhibition of [3H]-thymidine uptake in L1210 cells in the presence of 5 mg/mL human AGP; NS, no significant reduction in inhibition by AGP; assay type: functional, cell-based; conditions: Mus musculus
How it was run: (§2)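 Rapid-mixing, inhibitor-stop ³H-thymidine uptake into L1210 leukaemia cells run with 5 mg/mL human AGP present. Values are mean ± SD of three or more separate determinations. Significance of the difference from inhibition without AGP is taken at p ≤ 0.05.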

L1210 [3] = experiment: Inhibition of [3H]thymidine uptake in L1210 cells at 10 uM; assay type: functional; conditions: Mus musculus; how it was run: as §1
L1210 [4] = experiment: Inhibition of [3H]thymidine uptake in L1210 cells; assay type: functional, cell-based; conditions: Mus musculus; how it was run: as §1
L1210 [5] = experiment: Compound was tested for the inhibition of [3H]thymidine uptake in L1210 cells at 3 uM; assay type: functional; conditions: Mus musculus; how it was run: as §1
L1210 [6] = experiment: Inhibition of [3H]thymidine uptake in L1210 cells in the presence of 5 mg/mL human AGP at 1 uM; assay type: functional, Mus musculus; how it was run: as §2
L1210 [7] = experiment: Tested for the reduction in inhibition of [3H]thymidine uptake in L1210 cells in the presence of 5 mg/mL human AGP; assay type: functional, Mus musculus; how it was run: as §2
L1210 [8] = experiment: Inhibition of [3H]-thymidine uptake in L1210 cells in the presence of 5 mg/mL human AGP at 10 uM; assay type: functional, Mus musculus; how it was run: as §2
L1210 [9] = experiment: Compound was tested for the inhibition of [3H]thymidine uptake in L1210 cells at 0.1 uM; assay type: functional; conditions: Mus musculus; how it was run: as §1
L1210 [10] = experiment: Compound was tested for the inhibition of [3H]thymidine uptake in L1210 cells at 100 uM; assay type: functional; conditions: Mus musculus; how it was run: as §1
L1210 [11] = experiment: Compound was tested (100 uM) for the inhibition of [3H]thymidine uptake in L1210 cells in the presence of 5 mg/mL human AGP; assay type: functional, Mus musculus; how it was run: as §2

Row | SMILES | IC50 (L1210 [4]) [nM] | inhibition at 1 µM (L1210 [1]) [%] | Reduction (L1210 [2]) | inhibition at 10 µM (L1210 [3]) [%] | inhibition at 3 µM (L1210 [5]) [%] | Inhibition (L1210 [6]) [%] | Reduction (L1210 [7]) [%] | Inhibition (L1210 [8]) [%] | inhibition at 0.1 µM (L1210 [9]) [%] | inhibition at 100 µM (L1210 [10]) [%] | Inhibition (L1210 [11]) [%]
1 | CC1(C)OC[C@@H](COc2nc(N3CCCCC3)c3nc(OC[C@@H]4COC(C)(C)O4)nc(N4CCCCC4)c3n2)O1 | – | – | – | 100 | 76 | – | – | – | – | – | –
2 | CC(O)CNc1nc(NCc2ccc3c(c2)OCO3)c2nc(NCC(C)O)nc(NCc3ccc4c(c3)OCO4)c2n1 (configuration not stated) | 260 | 69 | No significant reduction in inhibition | 90 | – | 64 | – | – | – | – | –
3 | COc1ccc(CNc2nc(NCCO)nc3c(NCc4ccc(OC)c(OC)c4)nc(NCCO)nc23)cc1OC | 500 | 62 | – | – | – | 44 | 23 | – | 29 | – | –
4 | COc1ccc(CN(C)c2nc(OCCO)nc3c(N(C)Cc4ccc(OC)cc4)nc(OCCO)nc23)cc1 | 430 | 74 | – | – | – | 17 | 77 | – | 27 | – | –
5 | COCC(COc1nc(N2CCCCC2)c2nc(OCC(COC)OC)nc(N3CCCCC3)c2n1)OC (configuration not stated) | 1880 | 38 | – | 87 | – | – | 36 | 56 | – | – | –
6 | OCC(O)COc1nc(N2CCCCC2)c2nc(OCC(O)CO)nc(N3CCCCC3)c2n1 (configuration not stated) | – | – | No significant reduction in inhibition | 32 | – | – | – | 34 | – | 83 | 80

Further compounds by falling IC50 (L1210 [4]), results first:

Row | IC50 (L1210 [4]) [nM] | SMILES | inhibition at 1 µM (L1210 [1]) [%] | Reduction (L1210 [2]) | inhibition at 10 µM (L1210 [3]) [%] | inhibition at 3 µM (L1210 [5]) [%] | Inhibition (L1210 [6]) [%] | Reduction (L1210 [7]) [%] | Inhibition (L1210 [8]) [%] | inhibition at 0.1 µM (L1210 [9]) [%] | inhibition at 100 µM (L1210 [10]) [%] | Inhibition (L1210 [11]) [%]
7 | 8800 | OCC(O)COc1nc(N2CCCCC2)c2nc(OC[C@@H](O)CO)nc(N3CCCCC3)c2n1 (some centres not stated) | – | – | 37 | – | – | 22 | 29 | – | 91 | –
8 | 3700 | OCC(O)CNc1nc(N2CCCCC2)c2nc(NCC(O)CO)nc(N3CCCCC3)c2n1 (configuration not stated) | 18 | – | 55 | – | – | 64 | 20 | – | – | –
9 | 1100 | CC1(C)OC[C@H](COc2nc(N3CCCCC3)c3nc(OC[C@H]4COC(C)(C)O4)nc(N4CCCCC4)c3n2)O1 | 47 | – | 87 | – | – | 29 | 62 | – | – | –
10 | 930 | COc1ccc(CNc2nc(NCCO)nc3c(NCc4ccc(OC)cc4)nc(NCCO)nc23)cc1 | 56 | – | – | – | 35 | 40 | – | 10 | – | –
11 | 700 | COc1ccc(CNc2nc(NCC(C)O)nc3c(NCc4ccc(OC)cc4)nc(NCC(C)O)nc23)cc1 (configuration not stated) | 58 | – | – | – | 32 | 45 | – | 21 | – | –
12 | 700 | CC(O)CNc1nc(N(C)Cc2ccccc2)c2nc(NCC(C)O)nc(N(C)Cc3ccccc3)c2n1 (configuration not stated) | 56 | – | – | – | 12 | 77 | – | 24 | – | –
13 | 670 | COc1ccc(CNc2nc(OCCO)nc3c(NCc4ccc(OC)cc4)nc(OCCO)nc23)cc1 | 40 | No significant reduction in inhibition | 88 | – | – | – | – | – | – | –
14 | 600 | OCCN(CCO)c1nc(NCc2ccccc2)c2nc(N(CCO)CCO)nc(NCc3ccccc3)c2n1 | 51 | – | 91 | – | 21 | 44 | 75 | – | – | –
15 | 220 | COc1ccc(CN(C)c2nc(OCCCO)nc3c(N(C)Cc4ccc(OC)cc4)nc(OCCCO)nc23)cc1 | 78 | – | – | – | 32 | 59 | – | 38 | – | –
